Experimental data: ChEMBL document CHEMBL3792330, “Designed Glycopeptidomimetics Disrupt Protein-Protein Interactions Mediating Amyloid β-Peptide Aggregation and Restore Neuroblastoma Cell Viability” (J Med Chem, 2016)
The source made the active and inactive calls. No cut-off for these calls is given here. *1 amine or outer side, *2 acyl side, *3 side chain or, on linkers, in order; H or OH if unused. Where a SMILES comes first, the peptide text is derived from it. [ ]: non-standard residue; d: D form. X1 = O=C(CCOC[C@H]1O[C@@H](OCCCN[*:1])[C@H](O)[C@@H](O)[C@@H]1O)[*:2]

Key:
[1] = target: Amyloid-beta precursor protein (Homo sapiens) (UniProt P05067); assay: Inhibition of amyloid beta (1 to 42) (unknown origin) fibril formation assessed as extension of aggregation half life at compound/protein ratio of 10/1 after 42 hrs by ThT fluorescence assay relative to control; parameters: Activity: scale not given: the % may be the effect or the level left
Procedure, shortened: (§1)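 Aβ1-42 (1 mM in 1% ammonia, diluted in buffer) added to a final 10 μM into 40 μM ThT in 10 mM Tris-HCl, 100 mM NaCl pH 7.4, with compound at 100, 50, 10 or 1 μM (0.5% DMSO), at room temperature. Ex/em 440/485 nm read for 42 h, in duplicate or triplicate, 2–4 runs. t1/2 and plateau F expressed relative to Aβ alone.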

[2] = target: Amyloid-beta precursor protein (Homo sapiens) (UniProt P05067); assay: Inhibition of amyloid beta (1 to 42) (unknown origin) fibril formation assessed as extension of aggregation half life at compound/protein ratio of 1/1 after 42 hrs by ThT fluorescence assay relative to control; parameters: Activity: scale not given: the % may be the effect or the level left; procedure, shortened: as §1
[3] = target: Amyloid-beta precursor protein (Homo sapiens) (UniProt P05067); assay: Inhibition of amyloid beta (1 to 42) (unknown origin) fibril formation assessed as decrease in fluorescence plateau at compound/protein ratio of 10/1 after 42 hrs by ThT fluorescence assay relative to control; conditions: concentration not given here; procedure, shortened: as §1
[4] = target: Amyloid-beta precursor protein (Homo sapiens) (UniProt P05067); assay: Inhibition of amyloid beta (1 to 42) (unknown origin) fibril formation assessed as decrease in fluorescence plateau at compound/protein ratio of 1/1 after 42 hrs by ThT fluorescence assay relative to control; procedure, shortened: as §1
[5] = target: Amyloid-beta precursor protein (Homo sapiens) (UniProt P05067); assay: Inhibition of amyloid beta (1 to 42) (unknown origin) fibril formation after 42 hrs by ThT fluorescence assay; procedure, shortened: as §1
[6] = target: Amyloid-beta precursor protein (Homo sapiens) (UniProt P05067); assay: Inhibition of amyloid beta (1 to 42) (unknown origin) aggregation after 42 hrs by uranyl acetate staining-based transmission electron microscopy
Procedure, shortened: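 Samples prepared as for ThT: Aβ1-42 at 10 μM in 10 mM Tris-HCl, 100 mM NaCl pH 7.4, with or without compound at 10 or 100 μM. After 42 h, adsorbed 2 min onto carbon grids and negatively stained 45 s with 2% uranyl acetate. Imaged by TEM at 80 kV.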

[7] = target: Amyloid-beta precursor protein (Homo sapiens) (UniProt P05067); assay: Binding affinity to amyloid beta (1 to 42) (unknown origin) by SPR analysis
Procedure, shortened: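 Aβ1-42 (0.05 μM in 10 mM sodium acetate pH 4.6) amine-coupled to an EDC/NHS-activated gold chip, then rinsed with 0.1% NH4OH to leave mainly monomer. Analytes in 150 mM PBS with 2% DMSO were injected at 12.5–200 μM for 1 min at 80 μL/min. DMSO solvent correction applied and the ethanolamine-blocked blank channel subtracted. Regeneration with 0.1% NH4OH.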

[8] = test system: SH-SY5Y; assay: Neuroprotective activity against amyloid beta (1 to 42)-induced toxicity in human SH-SY5Y cells assessed as cell viability at 0.25 to 5 uM after 24 hrs by MTS assay; type: functional, cell-based
Procedure, shortened: (§2)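 Aβ1-42 at 50 μM in sterile PBS pre-incubated 24 h at room temperature with 1, 5, 10 or 50 μM compound, then diluted 1:10 (5 μM Aβ final) onto SH-SY5Y cells. Cells seeded at 20 000/well in low-serum Optimem, 37 °C, 5% CO2, 24 h. Exposure a further 24 h in quadruplicate. MTS viability or LDH release read; assays repeated twice.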

[9] = test system: SH-SY5Y; assay: Neuroprotective activity against amyloid beta (1 to 42)-induced membrane damage in human SH-SY5Y cells at 0.1 to 5 uM after 24 hrs by LDH assay; type: functional, cell-based; procedure, shortened: as §2
[10] = test system: Plasma; assay: Metabolic stability in 10% human plasma assessed as drug degradation at 1 uM after 24 hrs by HPLC analysis; type: ADME, cell-free
Procedure, shortened: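 Compounds taken from 40 μM DMSO stock to 1 μM in 10% human plasma/90% sterile PBS, held 24 h at 37 °C. Analysed by C18 HPLC with a 0–80% gradient (A: 0.1% TFA in water; B: 0.05% TFA in acetonitrile).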

Sequence of Amyloid-beta precursor protein (Homo sapiens) (P05067 whole entry): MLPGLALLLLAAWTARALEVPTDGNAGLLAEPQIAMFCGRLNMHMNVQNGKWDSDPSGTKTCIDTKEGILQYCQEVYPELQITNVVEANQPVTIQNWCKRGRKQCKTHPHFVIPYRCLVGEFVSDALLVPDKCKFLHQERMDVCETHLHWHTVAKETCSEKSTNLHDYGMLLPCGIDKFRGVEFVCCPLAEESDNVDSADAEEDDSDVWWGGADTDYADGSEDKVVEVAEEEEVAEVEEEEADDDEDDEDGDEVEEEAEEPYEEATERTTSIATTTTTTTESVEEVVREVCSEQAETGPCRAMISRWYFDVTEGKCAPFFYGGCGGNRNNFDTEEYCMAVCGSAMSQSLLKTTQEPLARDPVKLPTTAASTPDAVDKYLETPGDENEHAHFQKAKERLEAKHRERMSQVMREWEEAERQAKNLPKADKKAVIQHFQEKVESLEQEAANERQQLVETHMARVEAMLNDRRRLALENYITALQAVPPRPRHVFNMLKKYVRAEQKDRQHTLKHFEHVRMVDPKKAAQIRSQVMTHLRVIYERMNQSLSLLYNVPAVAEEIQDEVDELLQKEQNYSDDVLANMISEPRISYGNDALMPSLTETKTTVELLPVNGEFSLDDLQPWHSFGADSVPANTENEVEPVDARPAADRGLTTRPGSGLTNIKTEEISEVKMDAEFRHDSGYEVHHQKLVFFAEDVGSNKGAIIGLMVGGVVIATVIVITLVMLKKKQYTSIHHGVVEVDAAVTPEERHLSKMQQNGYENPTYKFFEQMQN

Row | Activity [1] [%] | Activity [2] [%] | inhibition [3] [%] | inhibition [4] | inhibition [5] | inhibition [6] | inhibition [2] | Activity [7] | Stability [10] | SMILES | Activity [8] | Activity [9]
1 | 379 | 138 | 41 | inactive | – | – | – | – | – | COc1ccc(NC(C)=O)cc1C(=O)NNC(=O)[C@@H](NC(=O)CCOC[C@H]1OC(OCCCNC(=O)[C@@H](NC(=O)[C@H](C)NC(=O)OC(C)(C)C)C(C)C)[C@H](O)[C@@H](O)[C@@H]1O)C(C)C (stereo not given in full) | – | –
2 | – | – | – | – | inactive | inactive | – | – | – | COc1ccc(NC(C)=O)cc1C(=O)NNC(=O)[C@H](CCCCNC(=O)OCc1ccccc1)NC(=O)CCOC[C@H]1OC(OCCCNC(=O)[C@@H](NC(=O)[C@H](C)NC(=O)OC(C)(C)C)C(C)C)[C@H](OCc2ccccc2)[C@@H](OCc2ccccc2)[C@@H]1OCc1ccccc1 (mixture of isomers) | – | –
3 | 325 | 155 | 31 | inactive | – | – | – | – | – | COc1ccc(NC(C)=O)cc1C(=O)NNC(=O)[C@@H](NC(=O)CCOC[C@H]1OC(OCCCNC(=O)[C@@H](NC(=O)[C@H](C)N)C(C)C)[C@H](O)[C@@H](O)[C@@H]1O)C(C)C (mixture of isomers) | – | –
4 | 280 | – | 56 | inactive | – | – | inactive | Dose-dependent effect | Unstable | COC(=O)[C@H](CC(C)C)NC(=O)[C@@H](NC(=O)CCOC[C@H]1O[C@@H](OCCCNC(=O)[C@@H](NC(=O)[C@H](C)N)C(C)C)[C@H](O)[C@@H](O)[C@@H]1O)C(C)C (H-AV[X1]VL-OMe) | Active | Active
5 | – | – | – | – | inactive | inactive | – | – | – | COc1ccc(NC(C)=O)cc1C(=O)NNC(=O)[C@@H](NC(=O)CCOC[C@H]1OC(OCCCNC(=O)[C@@H](NC(=O)[C@H](C)N)C(C)C)[C@H](OCc2ccccc2)[C@@H](OCc2ccccc2)[C@@H]1OCc1ccccc1)C(C)C (mixture of isomers) | – | –
